Assay results: ChEMBL document CHEMBL2062523, “Synthesis and evaluation of the quorum sensing inhibitory effect of substituted triazolyldihydrofuranones” (Bioorg Med Chem, 2012)
Values after ≈ are worked out from the molar mass of the structure shown. Active and inactive are the calls of the source. No cut-off for these calls is given here.

Experiments:
Assay type in all cases: functional
[1] = system: Pseudomonas aeruginosa; assay: Agonist activity at Pseudomonas aeruginosa QSIS2 LasR-mediated quorum sensing co-expressing SacB1 assessed as luminescence at 0.1 mM after 24 hrs by reporter gene assay
[2] = system: Pseudomonas aeruginosa; assay: Agonist activity at Pseudomonas aeruginosa QSIS2 LasR-mediated quorum sensing co-expressing SacB1 assessed as luminescence after 24 hrs by reporter gene assay
[3] = target: T1, Transcriptional activator protein LuxR (Aliivibrio fischeri) (UniProt P12746); assay: Antagonist activity at Vibrio fischeri LuxR-mediated quorum sensing expressed in Escherichia coli JB523 assessed as inhibition of C6-HSL-induced GFP expression at 0.1 mM after 24 hrs by reporter gene assay
T1 sequence (whole entry): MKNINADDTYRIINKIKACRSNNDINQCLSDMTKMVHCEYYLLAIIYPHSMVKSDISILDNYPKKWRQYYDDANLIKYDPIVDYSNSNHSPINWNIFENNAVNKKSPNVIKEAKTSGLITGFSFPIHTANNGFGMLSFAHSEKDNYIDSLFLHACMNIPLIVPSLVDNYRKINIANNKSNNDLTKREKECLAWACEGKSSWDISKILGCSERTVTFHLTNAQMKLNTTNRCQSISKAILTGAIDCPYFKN
In short: (§1)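 JB523 GFP biosensor in LB/0.4% NaCl at OD590 0.1 with tetracycline 100 µg/ml final; compounds co-added with C6-HSL (5 µM). Plates kept 24 h at 30 °C, then GFP read at 485/510 nm. Each compound tested in twelve wells, assay repeated at least three times.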

[4] = system: Pseudomonas aeruginosa; assay: Antibacterial activity against Pseudomonas aeruginosa QSIS2 after 20 hrs by broth microdilution assay; conditions: QSIS2, 20 h
In short: (§2)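 EUCAST broth microdilution in triplicate, inoculum about 5 × 10^5 CFU/ml. Incubated 20 h at 37 °C, then OD590 read. Compounds from 100 mM DMSO stocks, diluted in water.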

[5] = system: Pseudomonas aeruginosa; assay: Antagonist activity at Pseudomonas aeruginosa QSIS2 LasR-mediated quorum sensing co-expressing SacB1 assessed as inhibition of 3-oxo-C12-HSL-induced luminescence at 0.5 mM after 24 hrs by reporter gene assay
[6] = target: T1, Transcriptional activator protein LuxR (Aliivibrio fischeri); assay: Agonist activity at Vibrio fischeri LuxR-mediated quorum sensing expressed in Escherichia coli JB523 assessed as GFP expression at 0.25 mM after 24 hrs by reporter gene assay
In short: (§3)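 E. coli JB523 (pJBA130, luxR-PluxI–GFP) overnight culture diluted to OD590 0.1 in LB with 0.4% NaCl, tetracycline 100 µg/ml final. Compounds 100–1000 µM added without signal; C6-HSL (5 µM) as positive control, water as negative. 24 h at 30 °C; GFP fluorescence ex 485/em 510 nm. Twelve wells per compound, ≥3 repeats.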

[7] = system: Burkholderia cenocepacia; assay: Antibacterial activity against Burkholderia cenocepacia LMG16656 after 20 hrs by broth microdilution assay; conditions: LMG16656, 20 h; in short: as §2
[8] = system: Pseudomonas aeruginosa; assay: Antagonist activity at Pseudomonas aeruginosa QSIS2 LasR-mediated quorum sensing co-expressing SacB1 assessed as inhibition of 3-oxo-C12-HSL-induced luminescence at 0.1 mM after 24 hrs by reporter gene assay
[9] = target: T1, Transcriptional activator protein LuxR (Aliivibrio fischeri); assay: Antagonist activity at Vibrio fischeri LuxR-mediated quorum sensing expressed in Escherichia coli JB523 assessed as inhibition of C6-HSL-induced GFP expression at 1 mM after 24 hrs by reporter gene assay; in short: as §1
[10] = system: Pseudomonas aeruginosa; assay: Agonist activity at Pseudomonas aeruginosa QSIS2 LasR-mediated quorum sensing co-expressing SacB1 assessed as luminescence at 0.5 mM after 24 hrs by reporter gene assay
[11] = system: Pseudomonas aeruginosa; assay: Agonist activity at Pseudomonas aeruginosa QSIS2 LasR-mediated quorum sensing co-expressing SacB1 assessed as luminescence at 0.25 mM after 24 hrs by reporter gene assay
[12] = system: Escherichia coli; assay: Antibacterial activity against Escherichia coli JB523 after 20 hrs by broth microdilution assay; conditions: JB523, 20 h; in short: as §2
[13] = target: T1, Transcriptional activator protein LuxR (Aliivibrio fischeri); assay: Agonist activity at Vibrio fischeri LuxR-mediated quorum sensing expressed in Escherichia coli JB523 assessed as GFP expression at 0.5 mM after 24 hrs by reporter gene assay; in short: as §3
[14] = target: T1, Transcriptional activator protein LuxR (Aliivibrio fischeri); assay: Agonist activity at Vibrio fischeri LuxR-mediated quorum sensing expressed in Escherichia coli JB523 assessed as GFP expression at 0.1 mM after 24 hrs by reporter gene assay; in short: as §3
[15] = target: T1, Transcriptional activator protein LuxR (Aliivibrio fischeri); assay: Agonist activity at Vibrio fischeri LuxR-mediated quorum sensing expressed in Escherichia coli JB523 assessed as GFP expression at 1 mM after 24 hrs by reporter gene assay; in short: as §3
[16] = system: Pseudomonas aeruginosa; assay: Agonist activity at Pseudomonas aeruginosa QSIS2 LasR-mediated quorum sensing coexpressing SacB1 assessed as […] by reporter gene assay
[17] = system: Pseudomonas aeruginosa; assay: Antagonist activity at Pseudomonas aeruginosa QSIS2 LasR-mediated quorum sensing co-expressing SacB1 assessed as inhibition of 3-oxo-C12-HSL-induced luminescence at 0.25 mM […] by reporter gene assay
[18] = target: T1, Transcriptional activator protein LuxR (Aliivibrio fischeri); assay: Antagonist activity at Vibrio fischeri LuxR-mediated quorum sensing expressed in Escherichia coli JB523 assessed as inhibition of C6-HSL-induced GFP expression after 24 hrs by reporter gene assay; in short: as §1
[19] = system: Pseudomonas aeruginosa; assay: Antagonist activity at Pseudomonas aeruginosa QSIS2 LasR-mediated quorum sensing co-expressing SacB1 assessed as inhibition of 3-oxo-C12-HSL-induced luminescence at 1 mM […] by reporter gene assay
[20] = target: T1, Transcriptional activator protein LuxR (Aliivibrio fischeri); assay: Antagonist activity at Vibrio fischeri LuxR expressed in Escherichia coli JB523 assessed as inhibition of C6-HSL-induced GFP expression at 0.5 mM after 24 hrs by reporter gene assay; in short: as §1
[21] = system: Pseudomonas aeruginosa; assay: Antibacterial activity against Pseudomonas aeruginosa PAO1 after 20 hrs by broth microdilution assay; conditions: PAO1, 20 h; in short: as §2

SMILES | Activity [1] | inhibition [3] | MIC [4] [mM] | inhibition [5] | Activity [6] | MIC [7] [mM] | inhibition [8] | inhibition [9] [%] | Activity [10] | Activity [11] | MIC [12] [mM] | Activity [13] | Activity [14] | Activity [15] | Activity [16] | inhibition [17] | inhibition [18] | inhibition [19] | inhibition [20] [%] | MIC [21] [mM] | also measured
O=C1OCCC1n1cc(Cc2ccccc2)nn1 (stereo not drawn) | 19.1% | 6.3% | 5 (≈ 1220 µg/mL) | inactive | inactive | 5 (≈ 1220 µg/mL) | inactive | 34.4 | 39.7% | 31.1% | 5 (≈ 1220 µg/mL) | inactive | inactive | inactive | 67.5% | inactive | Dose-dependent effect | 49.9% | 29.6 | 5 (≈ 1220 µg/mL) | Activity [2]: Dose-dependent effect
CCCCCc1cn(C2CCOC2=O)nn1 (stereo not drawn) | inactive | 9% | 5 (≈ 1120 µg/mL) | inactive | 5.7% | 5 (≈ 1120 µg/mL) | inactive | 35.1 | inactive | inactive | 5 (≈ 1120 µg/mL) | 16.3% | inactive | 25.9% | inactive | inactive | Dose-dependent effect | inactive | 27.5 | 5 (≈ 1120 µg/mL) | 
CCCCCCCCCCc1cn(C2CCOC2=O)nn1 (stereo not drawn) | 32.1% | 12.4% | 2.5 (≈ 734 µg/mL) | 15% | inactive | 2.5 (≈ 734 µg/mL) | 7% | 31.9 | 38% | 31.4% | 2.5 (≈ 734 µg/mL) | inactive | inactive | inactive | 57.2% | 8.1% | Dose-dependent effect | 21.9% | 28 | 2.5 (≈ 734 µg/mL) | Activity [2]: Dose-dependent effect
CCCCc1cn(C2CCOC2=O)nn1 (stereo not drawn) | inactive | 12.7% | 5 (≈ 1050 µg/mL) | inactive | inactive | 5 (≈ 1050 µg/mL) | inactive | 27.9 | inactive | inactive | 5 (≈ 1050 µg/mL) | 11.6% | inactive | 17.3% | inactive | inactive | Dose-dependent effect | inactive | 22.5 | 5 (≈ 1050 µg/mL) | 
O=C1OCCC1n1cc(-c2ccccc2)nn1 (stereo not drawn) | inactive | inactive | 5 (≈ 1150 µg/mL) | inactive | inactive | 5 (≈ 1150 µg/mL) | inactive | 26.9 | 14.4% | inactive | 10 (≈ 2290 µg/mL) | inactive | inactive | 12.8% | 22.2% | inactive | Dose-dependent effect | inactive | 24.5 | 5 (≈ 1150 µg/mL) | Activity [2]: Dose-dependent effect
CCCCCCc1cn(C2CCOC2=O)nn1 (stereo not drawn) | inactive | 11.6% | 5 (≈ 1190 µg/mL) | inactive | 10% | 5 (≈ 1190 µg/mL) | inactive | 34.3 | inactive | inactive | 5 (≈ 1190 µg/mL) | 17.5% | inactive | 32.7% | inactive | inactive | Dose-dependent effect | inactive | 23.2 | 5 (≈ 1190 µg/mL) | 
CCCCCCCc1cn(C2CCOC2=O)nn1 (stereo not drawn) | inactive | 13.7% | 5 (≈ 1260 µg/mL) | inactive | 8% | 5 (≈ 1260 µg/mL) | inactive | 39 | inactive | inactive | 5 (≈ 1260 µg/mL) | 12.2% | inactive | 17.6% | inactive | inactive | Dose-dependent effect | inactive | 34.6 | 5 (≈ 1260 µg/mL) | 
